Test results as given in ChEMBL document CHEMBL3352392, “Identification of novel thiadiazoloacrylamide analogues as inhibitors of dengue-2 virus NS2B/NS3 protease” (Bioorg Med Chem, 2014).
Active and inactive are the calls of the source. No cut-off for these calls is given here.

Columns and labels:
[1] = biological target: Genome polyprotein (dengue virus type 2) (UniProt P12823); test: Inhibition of Dengue virus 2 NS2B/NS3 protease using Bz-Nle-Lys-Arg-Arg-AMC as substrate preincubated at 20 uM for 30 mins before substrate addition by fluorescence assay
Outline: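 E. coli BL21-expressed DENV2 NS2B-NS3pro, 200 nM, with compound at 20 µM in 50 mM Tris-HCl pH 8.5, 10 mM NaCl, 20% glycerol, 1 mM CHAPS, 37 °C for 30 min. Bz-Nle-Lys-Arg-Arg-AMC added to start. Fluorescence read every 10 s for 5 min (ex 380/em 460 nm). Inhibition rate from maximum reaction rate with versus without compound. Aprotinin 1 µM as positive control.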

Genome polyprotein [2] = biological target: T1, Genome polyprotein (dengue virus type 2, UniProt P12823); test: Inhibition of Dengue virus 2 NS2B/NS3 protease using Bz-Nle-Lys-Arg-Arg-AMC as substrate preincubated for 30 mins before substrate addition by fluorescence assay
Outline: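 Purified DENV2 NS2B-NS3pro (200 nM; E. coli BL21) mixed with compound at eleven levels, 0.1 nM–200 µM, in pH 8.5 Tris-HCl buffer with 10 mM NaCl, 20% glycerol, 1 mM CHAPS. Preincubated 30 min at 37 °C, then Bz-Nle-Lys-Arg-Arg-AMC added. AMC fluorescence (380/460 nm) followed every 10 s over 5 min. IC50 from the concentration series.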

Genome polyprotein [3] = biological target: T1, Genome polyprotein; test: (§1) Binding affinity to Dengue virus 2 NS2B/NS3 protease by SPR assay
Outline: (§2)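 DENV2 NS2B/NS3pro purified from E. coli BL21 and amine-coupled onto a CM5 chip in 10 mM sodium acetate, pH 3.95. Compounds serially diluted in HBS (0.01 M HEPES, 0.15 M NaCl, 3 mM EDTA, 0.005% P20, pH 7.4). Biacore 3000 SPR gave the equilibrium KD.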

[4] = biological target: Genome polyprotein (dengue virus type 2) (UniProt P12823); test: as §1; outline: as §2

Structure (SMILES)	inhibition [1] [%]	IC50 (Genome polyprotein [2]) [µM]	Kd (Genome polyprotein [3]) [µM]	Activity [4]
N#C/C(=C\c1cn(Cc2ccccc2)c2ccccc12)C(=O)Nc1nnc(SCc2ccc(Cl)cc2)s1	63.4			
N#C/C(=C\c1cn(Cc2ccc(C(F)(F)F)cc2)c2ccccc12)C(=O)Nc1nnc(SCc2ccccc2)s1	45.9			
N#C/C(=C\c1cn(Cc2ccccc2)c2ccccc12)C(=O)Nc1nnc(SCc2ccccc2Cl)s1	63.5			
COc1ccc(CSc2nnc(NC(=O)/C(C#N)=C/c3cn(Cc4ccccc4)c4ccccc34)s2)cc1	76.3	3.44		
N#C/C(=C\c1cn(Cc2ccccc2)c2ccccc12)C(=O)Nc1nnc(SCc2ccccc2)s1	79	4.44	3.59	
N#C/C(=C\c1cn(Cc2ccc(F)cc2)c2ccccc12)C(=O)Nc1nnc(SCc2ccccc2)s1	86.5	2.24	2.07	
N#C/C(=C\c1cn(Cc2ccccc2)c2ccccc12)C(=O)Nc1nnc(SCc2ccc(F)cc2)s1	83.4	3.72		
N#C/C(=C\c1cn(Cc2ccccc2C#N)c2ccccc12)C(=O)Nc1nnc(SCc2ccccc2)s1	85.8	2.86		
N#C/C(=C\c1cn(Cc2ccccc2)c2ccccc12)C(=O)Nc1nnc(C(F)(F)F)s1	76	10.1	9.27	
O=C(/C=C/c1cn(Cc2ccccc2)c2ccccc12)Nc1nnc(C(F)(F)F)s1				inactive
Cc1ccccc1CSc1nnc(NC(=O)/C(C#N)=C/c2cn(Cc3ccccc3)c3ccccc23)s1	69.4			
N#C/C(=C\c1cn(Cc2ccccc2F)c2ccccc12)C(=O)Nc1nnc(SCc2ccccc2)s1	88.9	3.58		
N#C/C(=C\c1cn(Cc2ccccc2)c2ccccc12)C(=O)Nc1nnc(SCc2cccc3ccccc23)s1	50			
N=C1/C(=C/c2cn(Cc3ccccc3)c3ccccc23)C(=O)N=C2SC(SCc3ccccc3)=NN12	72	6.09		
N#C/C(=C\c1cn(Cc2ccc(C(F)(F)F)cc2C(F)(F)F)c2ccccc12)C(=O)Nc1nnc(SCc2ccccc2)s1	54.1			
N#C/C(=C\c1cn(Cc2ccccc2)c2ccccc12)C(=O)Nc1nnc(SCc2ccc(Br)cc2)s1	65.8			
